Experiments:
RAW264.7 [1] = assay: Cytotoxicity against mouse RAW264.7 cells assessed as effect on cell viability at 50 uM by MTT assay; format: cell-based; conditions: raw264.7, 50 µM
HCT-116 = assay: Cytotoxicity against human HCT116 cells by MTT assay; format: functional, cell-based
Method in brief: (§1)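 MTT-based growth inhibition of HCT116 and DU145 cells following an established protocol, with taxol as positive control.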

DU-145 = assay: Cytotoxicity against human DU145 cells by MTT assay; format: functional, cell-based; method in brief: as §1
RAW264.7 [2] = assay: Inhibition of LPS-induced nitric oxide production in mouse RAW264.7 cells after 24 hrs by Griess assay; format: functional, cell-based; conditions: RAW264.7, 24 h

| IC50 (RAW264.7 [2]) [µM] | SMILES | Activity (RAW264.7 [1]) | IC50 (HCT-116) [µM] | IC50 (DU-145) [µM] |
| --- | --- | --- | --- | --- |
| – | C=C(C(=O)O)[C@H]1C[C@@]23O[C@@]2(C)CCC[C@]3(C)C[C@@H]1OC(C)=O | Non-Toxic | > 50 | > 50 |
| 10.7 | C[C@@H]1C[C@H]2[C@@H]3CCC4=CC(=O)C=C[C@]4(C)[C@@]3(F)[C@@H](O)C[C@]2(C)[C@@]1(O)C(=O)CO [DEXAMETHASONE] | – | – | – |
| 10.8 | C=C(C(=O)O)[C@@H]1C[C@@H]2O[C@@]23CCC[C@H](C)[C@@]3(C)C1 | Non-Toxic | > 50 | > 50 |
| 18.9 | C=C(C(=O)O)[C@@H]1CC=C2[C@H](O)CC[C@H](C)[C@@]2(C)C1 | Non-Toxic | > 50 | > 50 |

From ChEMBL document CHEMBL4251682, “Nitric Oxide Inhibitory Sesquiterpenoids and Its Dimers from Artemisia freyniana” (J Nat Prod, 2018)
